Converted amounts (≈) assume the structure as drawn.
Key:
Format in all cases: functional
PC-3 = experiment: Growth inhibition of human PC3 cells incubated for 48 hrs by sulforhodamine B assay; conditions: PC-3, 48 h; for CC50: read-out: LC50 (the source's name)
Method in brief: (§1)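 Five-dose NCI SRB assay at 100, 10, 1.0, 0.1 and 0.01 μM for 48 h at 37 °C, 5% CO2. Medium was RPMI-1640 with 5% FBS and 2 mM glutamine. Time-zero plates were TCA-fixed at compound addition, A515 read after SRB staining. GI50 was solved from [(Ti−Tz)/(C−Tz)]×100 = 50. Values beyond the tested range are given as > or <.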

NCI-H23 = experiment: Growth inhibition of human NCI-H23 cells incubated for 48 hrs by sulforhodamine B assay; conditions: NCI-H23, 48 h; for CC50: read-out: LC50 (the source's name); method in brief: as §1
SF-268 = experiment: Growth inhibition of human SF268 cells incubated for 48 hrs by sulforhodamine B assay; conditions: SF-268, 48 h; for CC50: read-out: LC50 (the source's name); method in brief: as §1
Staphylococcus aureus [1] = experiment: Bactericidal activity against methicillin-sensitive Staphylococcus aureus ATCC 25923 after 24 hrs by resazurin dye based microdilution assay; conditions: ATCC 25923, 24 h
Staphylococcus aureus [2] = experiment: Bactericidal activity against vancomycin-intermediate Staphylococcus aureus after 24 hrs by resazurin dye based microdilution assay
Klebsiella pneumoniae = experiment: Bactericidal activity against carbapenemase positive Klebsiella pneumoniae BAA 1705 after 24 hrs by resazurin dye based microdilution assay; conditions: BAA 1705, 24 h
Escherichia coli = experiment: Bactericidal activity against Escherichia coli ATCC 25922 after 24 hrs by resazurin dye based microdilution assay; conditions: ATCC 25922, 24 h
Staphylococcus aureus [3] = experiment: Bactericidal activity against methicillin-resistant Staphylococcus aureus ATCC 43300 after 24 hrs by resazurin dye based microdilution assay; conditions: ATCC 43300, 24 h
Method in brief: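 3 µL of each dilution with no visible growth was plated onto trypticase agar. Gentamicin as control. Duplicate, replicated at least three times.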

| Structure (SMILES) | GI50 (PC-3) [nM] | CC50 (PC-3) [µM] | GI50 (NCI-H23) [nM] | CC50 (NCI-H23) [µM] | GI50 (SF-268) [nM] | CC50 (SF-268) [µM] | MBC (Staphylococcus aureus [1]) [µg/mL] | MBC (Staphylococcus aureus [2]) [µg/mL] | MBC (Klebsiella pneumoniae) [µg/mL] | MBC (Escherichia coli) [µg/mL] | MBC (Staphylococcus aureus [3]) [µg/mL] |
| --- | --- | --- | --- | --- | --- | --- | --- | --- | --- | --- | --- |
| COc1ccc(C(=O)/C=C/c2cccc(Nc3ccnc4cc(Cl)ccc34)c2)cc1 | 2510 | > 100 | 1490 | > 100 | 2470 | > 100 |  |  |  |  |  |
| COc1cc(C(=O)/C=C/c2cccc(Nc3ccnc4cc(Cl)ccc34)c2)cc(OC)c1OC | 1480 | > 100 | 1670 | 8.1 | 1240 |  |  |  |  |  |  |
| O=CN1N=C(c2ccc(Cl)cc2)CC1c1cccc(Nc2ccnc3cc(Cl)ccc23)c1 (stereo unspecified) | 1690 | > 100 | 1070 | > 100 | 2730 | > 100 |  |  |  |  |  |
| COc1cccc2c1C(=O)c1c(O)c3c(c(O)c1C2=O)C[C@@](O)(C(=O)CO)C[C@@H]3O[C@H]1C[C@H](N)[C@H](O)[C@H](C)O1 [DOXORUBICIN] | 320 |  | 150 |  | 100 |  |  |  |  |  |  |
| COc1ccc(C2=NN(C=O)C(c3cccc(Nc4ccnc5cc(Cl)ccc45)c3)C2)cc1 (stereo unspecified) | 2870 | > 100 | 1870 | > 100 | 4790 | > 100 |  |  |  |  |  |
| O=Cc1cccc(Nc2ccnc3cc(Cl)ccc23)c1 |  |  |  |  |  |  | 500 (≈ 1770 µM) | 500 (≈ 1770 µM) | > 1000 | 500 (≈ 1770 µM) | > 1000 |
